Assay results: ChEMBL document CHEMBL2163245 (J Med Chem, 2012)
pEC50, pIC50: −log10 of the molar value.

Columns and labels:
[1] = target: T1, Potassium voltage-gated channel subfamily KQT member 2 (Homo sapiens, UniProt O43526); test: Antagonist activity at KCNQ2 expressed in CHO cells incubated for 3 mins by automated patch clamp assay; format: functional, cell-based
[2] = target: T1, Potassium voltage-gated channel subfamily KQT member 2; test: Agonist activity at KCNQ2 expressed in CHO cells incubated for 3 mins by automated patch clamp assay; format: functional, cell-based
In short: (§1)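 Ionworks Quattro population patch clamp on CHO cells stably expressing KCNQ2, 7,000 cells/well in extracellular solution (mM: 137 NaCl, 4 KCl, 1 MgCl2, 1.8 CaCl2, 10 HEPES, 10 glucose, pH 7.4), amphotericin B (50 μg/ml) perforation. Held -90 mV, 2,000 ms step to -10 mV; steady-state current at pulse end before and 3 min after compound; % change versus pre-compound current. Cells >100 pA and seal >30 MΩ only.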

[3] = Selectivity ratio of IC50 for KCNQ1 to KCNQ2
[4] = target: T1, Potassium voltage-gated channel subfamily KQT member 2; test: Agonist activity at KCNQ2 expressed in CHO cells at 30 uM incubated for 3 mins by automated patch clamp assay; format: functional, cell-based; in short: as §1

T1 sequence (O43526 whole entry): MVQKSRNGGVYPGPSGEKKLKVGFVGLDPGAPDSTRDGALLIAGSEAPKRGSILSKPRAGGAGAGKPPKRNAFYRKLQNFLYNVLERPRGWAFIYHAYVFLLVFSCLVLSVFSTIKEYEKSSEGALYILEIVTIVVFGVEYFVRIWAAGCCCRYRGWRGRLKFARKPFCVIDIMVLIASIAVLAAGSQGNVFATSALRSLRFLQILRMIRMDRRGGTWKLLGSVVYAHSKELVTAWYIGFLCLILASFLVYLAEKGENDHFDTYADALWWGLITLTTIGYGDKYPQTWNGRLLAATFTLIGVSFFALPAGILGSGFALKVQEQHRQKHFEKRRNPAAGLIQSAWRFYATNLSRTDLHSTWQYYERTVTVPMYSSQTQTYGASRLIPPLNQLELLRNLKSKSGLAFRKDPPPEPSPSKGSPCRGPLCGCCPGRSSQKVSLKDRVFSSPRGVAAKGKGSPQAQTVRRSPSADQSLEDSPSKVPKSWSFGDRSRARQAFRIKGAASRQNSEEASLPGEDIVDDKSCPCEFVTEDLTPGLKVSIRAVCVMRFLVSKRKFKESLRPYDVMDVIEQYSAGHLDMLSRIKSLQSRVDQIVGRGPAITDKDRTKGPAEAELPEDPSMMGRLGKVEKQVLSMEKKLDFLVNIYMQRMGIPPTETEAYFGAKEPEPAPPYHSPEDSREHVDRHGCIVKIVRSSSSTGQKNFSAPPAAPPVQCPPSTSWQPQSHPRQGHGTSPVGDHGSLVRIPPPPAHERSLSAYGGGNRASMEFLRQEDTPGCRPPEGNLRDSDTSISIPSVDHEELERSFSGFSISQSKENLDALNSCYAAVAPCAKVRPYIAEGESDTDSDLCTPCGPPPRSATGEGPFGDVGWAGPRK

| Structure (SMILES) | pIC50 [1] | pEC50 [2] | also measured |
| --- | --- | --- | --- |
| CCC(C(=O)Nc1ccccc1N1CCCC1)c1ccc(Cl)c(Cl)c1 (racemic) | 6.33 | – | – |
| CCC(C(=O)Nc1ccccc1N1C(=O)CCC1=O)c1ccccc1 (racemic) | < 4.52 | – | – |
| CCC(C(=O)Nc1ccccc1N1CCCC1)c1ccc(OC)c(OC)c1 (racemic) | 4.69 | – | – |
| O=C(Cc1cccc(Cl)c1)Nc1cccc(N2CCCC2)c1 | – | 5.99 | – |
| O=C(Cc1ccc(F)c(F)c1)Nc1ccccc1N1CCCC1 | – | 5.76 | – |
| CC[C@H](C(=O)Nc1ccccc1N1CCCCC1)c1ccccc1 | – | – | Ratio IC50 [3]: > 40 |
| CCN(C)c1ccccc1NC(=O)Cc1cccc(Cl)c1 | – | < 4.52 | – |
| O=C(Cc1cccc(Cl)c1)Nc1ccccc1-n1cccc1 | – | 4.91 | – |
| O=C(Cc1cccc(Cl)c1)Nc1ccccc1N1CCOCC1 | – | < 4.52 | – |
| CCC(C(=O)Nc1ccccc1Cl)c1ccccc1 (racemic) | 4.82 | – | – |
| CCC(C(=O)Nc1ccc(N2CCCC2)cc1)c1ccccc1 (configuration not stated) | 6.68 | – | – |
| CCC(C(=O)Nc1ccccc1-n1c(C)ccc1C)c1ccccc1 (racemic) | – | < 4.52 | – |
| O=C(Cc1ccccc1F)Nc1ccccc1N1CCCC1 | – | – | inhibition [4]: 26.6% |
| CCC(C(=O)Nc1ccccc1N1CCCC1)c1ccc(F)c(F)c1 (racemic) | 6.77 | – | – |
| CCC(C(=O)Nc1ccccc1N1CCOCC1)c1ccccc1 (racemic) | 4.90 | – | – |
| CCC(C(=O)Nc1ccccc1-n1cccc1)c1ccccc1 (racemic) | 5.28 | – | – |
| CCC(C(=O)Nc1ccccc1N(C)CC)c1ccccc1 (racemic) | < 4.52 | – | – |
| C[C@H](C(=O)Nc1ccccc1N1CCCC1)c1ccccc1 | – | – | Ratio IC50 [3]: > 40 |
| CCC(C(=O)Nc1ccccc1N1CCCC1)c1ccc(Cl)cc1 (racemic) | 6.55 | – | Ratio IC50 [3]: > 40 |
| O=C(Cc1cccc(Cl)c1)Nc1ccccc1N1CCCCCC1 | – | < 4.52 | – |
| CN(Cc1ccccc1)c1ccccc1NC(=O)Cc1cccc(Cl)c1 | – | < 4.52 | – |
| CCC(C(=O)Nc1ccccc1-n1ccnc1)c1ccccc1 (racemic) | < 4.52 | – | – |
| CN(C)c1ccccc1NC(=O)Cc1cccc(Cl)c1 | – | 4.56 | – |
| O=C(Cc1cccc(Cl)c1)Nc1ccc(N2CCCC2)cc1 | – | 5.06 | – |
| CCC(C(=O)Nc1ccccc1N1CCCC1)c1ccc(OC)cc1 (racemic) | 6.42 | – | – |
| CCC(C(=O)Nc1ccccc1N1CCCC1)c1ccc(F)cc1 (racemic) | 6.89 | – | Ratio IC50 [3]: > 40 |
| CN(C(=O)Cc1ccccc1)c1ccccc1N1CCCC1 | – | < 4.52 | – |
| O=C(Cc1ccc(Cl)c(Cl)c1)Nc1ccccc1N1CCCC1 | – | 5.97 | – |
| CCC(C(=O)Nc1cccc(N2CCCC2)c1)c1ccccc1 (racemic) | < 4.52 | – | – |

Continued, in another order:

| pIC50 [1] | pEC50 [2] | Structure (SMILES) | also measured |
| --- | --- | --- | --- |
| < 4.52 | – | CCC(C(=O)Nc1ccccc1N1CCCCCC1)c1ccccc1 (racemic) | – |
| 6.59 | – | CC(C(=O)Nc1ccccc1N1CCCC1)c1ccccc1 (racemic) | – |
| 6.41 | – | CCC(C(=O)Nc1ccccc1N1CCCC1)c1cccc(C(F)(F)F)c1 (racemic) | Ratio IC50 [3]: > 40 |
| – | 6.31 | O=C(Cc1cccc(F)c1)Nc1ccccc1N1CCCC1 | – |
| – | 6.15 | O=C(Cc1ccc(F)cc1)Nc1ccccc1N1CCCC1 | – |
| – | 5.15 | O=C(Cc1cccc(Cl)c1)Nc1ccccc1N1CCCCC1 | – |
| – | 6.00 | O=C(Nc1ccccc1N1CCCC1)C(F)c1ccccc1 (configuration not stated) | – |
| – | 6.46 | O=C(Cc1cccc(C(F)(F)F)c1)Nc1ccccc1N1CCCC1 | – |
| – | 6.10 | O=C(Cc1ccc(Cl)cc1)Nc1ccccc1N1CCCC1 | – |
| 5.46 | – | O=C(Nc1ccccc1N1CCCC1)C(c1ccccc1)C1CC1 (racemic) | – |
| 6.48 | – | O=C(Nc1ccccc1N1CCCC1)C1CCc2ccccc21 (racemic) | – |
| 5.48 | – | CCC(C(=O)Nc1ccccc1N1CCCC1)c1ccccc1Cl (racemic) | – |
| – | 6.77 | O=C(Cc1cccc(Cl)c1)Nc1ccccc1N1CCCC1 | – |
| 5.65 | – | CC(C)CC(C(=O)Nc1ccccc1N1CCCC1)c1ccccc1 (racemic) | – |
| < 4.52 | – | O=C(Nc1ccccc1N1CCCC1)C1(c2ccccc2)CC1 | – |
| – | 6.13 | O=C(Cc1ccccc1)Nc1ccccc1N1CCCC1 | – |
| 6.92 | – | CCC(C(=O)Nc1ccccc1N1CCCC1)c1cccc(OC)c1 (racemic) | Ratio IC50 [3]: > 40 |
| – | 5.88 | Cc1cccc(CC(=O)Nc2ccccc2N2CCCC2)c1 | – |
| 6.44 | – | CCC(C(=O)Nc1ccccc1N1CCCC1)c1cccc(F)c1 (racemic) | Ratio IC50 [3]: > 40 |
| 6.48 | – | CCC(C(=O)Nc1ccccc1N1CCCC1)c1cccc(C)c1 (racemic) | Ratio IC50 [3]: > 40 |
| – | 5.76 | COc1ccc(CC(=O)Nc2ccccc2N2CCCC2)cc1 | – |
| – | 6.02 | O=C(Cc1ccccc1Cl)Nc1ccccc1N1CCCC1 | – |
| < 4.52 | – | CCC(C(=O)N(C)c1ccccc1N1CCCC1)c1ccccc1 (racemic) | – |
| – | 5.63 | COc1cccc(CC(=O)Nc2ccccc2N2CCCC2)c1 | – |
| 6.62 | – | CCC(C(=O)Nc1ccccc1N1CCCC1)c1cccc(Cl)c1 (racemic) | Ratio IC50 [3]: > 40 |
| < 4.52 | – | O=C(Nc1ccccc1N1CCCC1)C1CCOc2ccccc21 (racemic) | – |
| 6.79 | – | CCC(C(=O)Nc1ccccc1N1CCCC1)c1ccccc1 (racemic) | – |
| 6.49 | – | CCCC(C(=O)Nc1ccccc1N1CCCC1)c1ccccc1 (racemic) | – |
| 6.36 | – | CCC(C(=O)Nc1ccccc1N1CCCC1)c1ccccc1F (racemic) | Ratio IC50 [3]: > 40 |
| < 4.52 | – | CC(C)(C(=O)Nc1ccccc1N1CCCC1)c1ccccc1 | – |
